# Measurements taken from ChEMBL document CHEMBL3779815, “Synthesis of newer 1,2,3-triazole linked chalcone and flavone hybrid compounds and evaluation of their antimicrobial and cytotoxic activities” (Eur J Med Chem, 2016).
# What was measured:
# [1] = tested on: Plasmodium falciparum; test: Antimalarial activity against erythrocytic stage of chloroquine sensitive Plasmodium falciparum 3D7 assessed as inhibition of parasitemia after 48 hrs by Giemsa staining based microscopic analysis; type: functional, organism-based; details: 3D7, 48 h
# Summary of the method: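 Asynchronous culture on human O⁺ erythrocytes, 1-1.5% parasitemia, 4% hematocrit, RPMI-1640 with HEPES, NaHCO₃, glutamine, gentamycin, Albumax II; drug 0.10-100 μg/mL, 48 h, 37 °C, medium changed at 24 h; triplicate wells; Giemsa thin smears, about 4,000 erythrocytes counted at 1,000X; % parasitemia inhibition versus control gives IC50.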
# [2] = Cytotoxicity against human HuH7 cells after 72 hrs by MTT assay; type: cell-based, Huh-7
# Summary of the method: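 Huh-7 cells, 4 × 10³/well in DMEM with 10% FBS and penicillin-streptomycin-glutamine; eight 2-fold dilutions 100-0.78 μg/mL, 72 h; MTT added 2-4 h, then isopropanol/Triton X-100/HCl solubilization 2 h dark, RT; absorbance 570 nm; CC50 as mean of at least two experiments in duplicate.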
# [3] = tested on: Staphylococcus aureus; test: Antibacterial activity against Staphylococcus aureus […] after 18 to 24 hrs by micro-dilution method; type: functional
# [4] = tested on: Enterococcus faecalis; test: Antibacterial activity against Enterococcus faecalis ATCC 29212 after 18 to 24 hrs by micro-dilution assay; type: functional
# [5] = tested on: Escherichia coli; test: Antibacterial activity against Escherichia coli ATCC 35218 after 18 to 24 hrs by micro-dilution method; type: functional
# [6] = tested on: Pseudomonas aeruginosa; test: Antibacterial activity against Pseudomonas aeruginosa […] after 18 to 24 hrs by micro-dilution method; type: functional
# [7] = tested on: Shigella boydii; test: Antibacterial activity against Shigella boydii clinical isolate after 18 to 24 hrs by micro-dilution method; type: functional
# [8] = tested on: Klebsiella pneumoniae; test: Antibacterial activity against Klebsiella pneumoniae ATCC 27736 after 18 to 24 hrs by micro-dilution method; type: functional
# [9] = tested on: Candida albicans; test: Antifungal activity against Candida albicans ATCC 90028 after 18 to 24 hrs by micro-dilution method; type: functional
# Summary of the method: (§1)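 Microdilution MIC run as the antibacterial protocol but on Sabouraud dextrose […] pH 7.3±0.2; compounds 100 to 0.78 μg/mL in twofold steps; saline-prepared inocula 1-2 × 10⁷ cfu/mL, 0.01 mL added; 37 °C aerobic, 18-24 h; MIC read as lowest concentration without visible growth or turbidity; fluconazole reference.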
# [10] = tested on: Candida albicans; test: Antifungal activity against Candida albicans clinical isolate after 18 to 24 hrs by micro-dilution method; type: functional; summary of the method: as §1
# [11] = tested on: Candida tropicalis; test: Antifungal activity against Candida tropicalis ATCC 750 after 18 to 24 hrs by micro-dilution method; type: functional; summary of the method: as §1
# [12] = tested on: Candida parapsilosis; test: Antifungal activity against Candida parapsilosis ATCC 22019 after 18 to 24 hrs by micro-dilution method; type: functional; details: Lodderomyces parapsilosis; summary of the method: as §1
# [13] = tested on: Cryptococcus neoformans; test: Antifungal activity against Cryptococcus neoformans clinical isolate after 18 to 24 hrs by micro-dilution method; type: functional; summary of the method: as §1
# [14] = tested on: Arthrodermataceae; test: Antifungal activity against Dermatophyte clinical isolate after 18 to 24 hrs by micro-dilution method; type: functional; summary of the method: as §1
# [15] = tested on: Aspergillus niger; test: Antifungal activity against Aspergillus niger clinical isolate after 18 to 24 hrs by micro-dilution method; type: functional; summary of the method: as §1
# [16] = tested on: Aspergillus fumigatus; test: Antifungal activity against Aspergillus fumigatus clinical isolate after 18 to 24 hrs by micro-dilution method; type: functional; summary of the method: as §1
SMILES,IC50 [1] [µg/mL],CC50 at 72 h [2] [µg/mL],MIC [3] [µg/mL],MIC [4] [µg/mL],MIC [5] [µg/mL],MIC [6] [µg/mL],MIC [7] [µg/mL],MIC [8] [µg/mL],MIC [9] [µg/mL],MIC [10] [µg/mL],MIC [11] [µg/mL],MIC [12] [µg/mL],MIC [13] [µg/mL],MIC [14] [µg/mL],MIC [15] [µg/mL],MIC [16] [µg/mL]
C[C@@H]1CC[C@H]2[C@@H](C)C(=O)O[C@@H]3O[C@@]4(C)CC[C@@H]1[C@]32OO4 [ARTEMISININ],0.00112,> 100,–,–,–,–,–,–,–,–,–,–,–,–,–,–
COc1cc(O)c(C(=O)/C=C/c2ccc(OCc3cn(-c4ccc(F)cc4F)nn3)c(OC)c2)c(OC)c1,3.58,> 100,12.5,12.5,6.25,12.5,6.25,12.5,> 100,50,> 100,25,50,> 100,> 100,> 100
COc1cc(OC)c2c(=O)cc(-c3ccc(OCc4cn(-c5ccccc5Cl)nn4)c(OCc4cn(-c5ccccc5Cl)nn4)c3)oc2c1,8.98,> 100,> 100,> 100,> 100,> 100,> 100,> 100,12.5,12.5,12.5,12.5,6.25,12.5,12.5,12.5
OC(Cn1cncn1)(Cn1cncn1)c1ccc(F)cc1F [FLUCONAZOLE],–,–,–,–,–,–,–,–,0.5,0.5,0.5,0.5,2,4,2,2
COc1cc(OC)c2c(=O)cc(-c3ccc(OCc4cn(-c5ccc(Cl)cc5)nn4)c(OC)c3)oc2c1,5.19,> 100,> 100,100,> 100,> 100,> 100,> 100,50,12.5,50,50,12.5,12.5,50,50
COc1cc(O)c(C(=O)/C=C/c2ccc(OCc3cn(-c4ccc(F)cc4F)nn3)c(OCc3cn(-c4ccc(F)cc4F)nn3)c2)c(OC)c1,8.86,> 100,12.5,6.25,6.25,12.5,6.25,12.5,6.25,6.25,12.5,12.5,6.25,12.5,25,25
COc1cc(OC)c2c(=O)cc(-c3ccc(OCc4cn(-c5ccccc5Cl)nn4)c(OC)c3)oc2c1,12.1,> 100,50,50,100,50,> 100,100,> 100,> 100,> 100,> 100,> 100,> 100,> 100,> 100
